A selection: hits, their analogues and other compounds. The true share with any hit is near 3.4%.
SF-1 act = SF-1 (human) activation; Q13285; CHO-K1 Gal4-SF-1 LBD luciferase reporter; % increase over DMSO SF-1-specific signal; activation, % at 10 µM; 65,000 compounds, 1.9% hits; AID 522;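 active means activation above the mean activation of all tested compounds plus 3 SD, cut at about 50% in these data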
Target sequence (Q13285 whole entry, looked up, the tested form may be a part): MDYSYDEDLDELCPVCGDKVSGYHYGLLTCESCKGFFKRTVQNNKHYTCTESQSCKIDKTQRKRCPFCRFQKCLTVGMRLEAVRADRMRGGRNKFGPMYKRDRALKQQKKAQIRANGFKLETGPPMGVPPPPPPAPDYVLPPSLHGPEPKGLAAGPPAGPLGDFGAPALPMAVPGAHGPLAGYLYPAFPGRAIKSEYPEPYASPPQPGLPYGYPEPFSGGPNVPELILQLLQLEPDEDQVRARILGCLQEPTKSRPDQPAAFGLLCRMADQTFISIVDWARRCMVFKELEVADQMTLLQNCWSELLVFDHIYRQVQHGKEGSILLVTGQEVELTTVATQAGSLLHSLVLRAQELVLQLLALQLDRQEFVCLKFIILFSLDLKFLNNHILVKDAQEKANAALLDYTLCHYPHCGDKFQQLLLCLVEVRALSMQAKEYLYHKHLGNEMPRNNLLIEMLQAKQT
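Material: Gal4–SF-1 LBD one-hybrid luciferase reporter in CHO-K1 cells | Amount: 4,000 cells per well | Compound dosing: 10 µM single point, 1% DMSO | Schedule: 20 h compound treatment, 37 °C | Measured by: SteadyLite luciferase luminescence | Evaluation: Percent activation versus DMSO | Control set: DMSO-treated SF-1-transfected cells as negative, DMSO-treated mock-transfected cells lacking SF-1 as background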
ROCK2 blocker = ROCK2 (human) kinase inhibition; O75116; purified ROCK2, Kinase-Glo ATP depletion luminescence; inhibition, % at 6 µM; 60,000 compounds, 0.35% hits;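 active means inhibition above the screen-wide mean inhibition plus 3 SD, cut at about 18% in these data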;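 further: plate controls were DMSO wells for no effect and Y-27632 control wells after no-enzyme background subtraction for full effect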
PKA kinase inh = PKA (human) kinase inhibition. AID 524. 65,000 compounds, 0.1% hits. inhibition, % at 6 µM. PKA Kemptide phosphorylation, Kinase-Glo ATP luminescence. P17612;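 active means inhibition above the screen-wide mean inhibition plus 3 SD, cut at about 21% in these data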
MMP-13 inhibitor = MMP13 (human) collagenase inhibition. inhibition, % at 4 µM. MMP-13 fTHP FRET cleavage, Mca fluorescence. 65,000 compounds, 0.07% hits;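 active means inhibition above the mean of compound-free control plate wells plus 3 SD, cut at about 14% in these data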;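 further: 0% = DMSO wells and 100% = wells with reference MMP-13 inhibitor after basal subtraction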
RORa activator = RORA (human) activation. CHO-K1 Gal4-RORA LBD luciferase reporter, luminescence; percent increase over mock-subtracted basal signal. activation, % at 10 µM. 65,000 compounds, 1.5% hits. AID 560;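 active means activation above the mean of all tested compounds plus 3 SD, cut at about 49% in these data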;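 further: 0% = DMSO-treated RORA cells and 100% = added signal equal to DMSO minus mock-transfected cells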
JNK3 blocker = blocks human JNK3 kinase activity | P53779 | 60,000 compounds, 0.61% hits | purified JNK3 kinase activity, HTS | AID 746 | inhibition, % at 8 µM; in the data active means inhibition above about 17%;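 further: 0% = DMSO and 100% = reference inhibitor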
Active calls of the source: *; i = inactive; nt = no result shown.

SMILES | SF-1 act | ROCK2 blocker | PKA kinase inh | MMP-13 inhibitor | RORa activator | JNK3 blocker
CCOc1ccc2nc(NC(=O)Nc3cccs3)sc2c1 | 31 | 6 | 7 | 0 | 8 | 3
O=C(CSc1nc2ccccc2[nH]1)Nc1ccc2c(c1)OCCO2 | 20 | 2 | 6 | -6 | 12 | -2
CCOC(=O)Cc1cc(=O)[nH]c(Nc2nc3ccccc3o2)n1 | 11 | -3 | -2 | 1 | 50* | 6
CN1CCC(OC(=O)COc2ccc(C(C)(C)C)cc2)CC1 | -3 | -6 | -2 | 5 | -10 | 4
O=C(Nc1ccc(-c2cn3ccsc3n2)cc1)c1ccc(F)c(S(=O)(=O)N2CCOCC2)c1 | 57* | 4 | 7 | -3 | 42 | 5
CCOc1ccc(/C(O)=C2\C(=O)C(=O)N(c3cc(C)on3)C2c2ccccc2OC)cc1 (stereo not drawn) | 5 | 3 | 5 | 5 | 4 | 21*
CCOC(=O)c1sc(=NC(=O)c2ccc(OC)c(OC)c2)n(C)c1C | 15 | -6 | -8 | 5 | -8 | -8
CCC(C)N1CC(O)=C(c2nc3ccccc3[nH]2)C1=N (stereo not drawn) | 43 | 5 | 11 | 7 | 15 | -10
CN1C(=O)c2c(sc3c2CCCC3)NC1c1ccccc1O (stereo not drawn) | 30 | 8 | 6 | 2 | 18 | -2
Cc1cc(Br)c2c(c1)=C(c1sc(N3CCCCCC3)nc1O)C(=O)N=2 | 50* | 4 | 3 | 4 | 34 | 6
O=C1C2C3C=CC(C3=C3CCCCC3)C2C(=O)N1Cc1ccccc1 (stereo not drawn) | -6 | 1 | 0 | 0 | 17 | 5
C#CCSc1nc(-c2cccs2)ccc1C#N | 12 | -4 | 1 | -79 | -1 | -6
COc1cc(C)c(C(C)C)cc1S(=O)(=O)n1cnc(C)c1 | 15 | 0 | -4 | -4 | 80* | -5
Brc1cccc(-c2nnc(-c3ccccc3)o2)c1 | 60* | 5 | 4 | 1 | 39 | -3
Cc1cccc2nc(CSCc3ccco3)cn12 | 55* | 0 | 1 | -2 | 46 | 8
O=C(CCn1c(=S)[nH]c2ccccc2c1=O)N1CCN(c2ccccn2)CC1 | 14 | nt | 7 | 2 | 2 | nt
O=C(NCc1cccs1)c1noc2c1CCCC2 | 4 | 5 | 5 | 0 | 55* | 2
CS(=O)(=O)c1ccc2nc(NC(=O)c3ccco3)sc2c1 | 74* | -5 | 2 | -3 | 66* | 3
CC(=O)c1cccc(NC(=O)NCc2ccco2)c1 | 20 | 4 | -2 | 2 | 13 | -4
CCOC(=O)c1sc(=NC(=O)c2cccc(OC)c2)n(C)c1C | 57* | 0 | -1 | 3 | 33 | 1
CNc1nnc(-c2cc3ccccc3oc2=O)s1 | 32 | 4 | 6 | -10 | 36 | 2
CCSc1nnc(NC(=O)c2ccccc2)s1 | 49 | 8 | 7 | 0 | 66* | 4
CCc1ccc2oc(-c3cccc(NC(=O)c4cccnc4)c3)nc2c1 | 32 | nt | -1 | 6 | 58* | nt
CCOc1cc(N2CCOCC2)c(OCC)cc1NC(=O)CCS(=O)(=O)c1ccc(Cl)cc1 | -6 | 1 | 1 | -2 | 4 | -3
O=C(NCc1cccs1)c1cc2c(s1)-c1ccccc1OC2 | 36 | 13 | 0 | i | 53* | -3
SMILES | SF-1 act | ROCK2 blocker | PKA kinase inh | MMP-13 inhibitor | RORa activator | JNK3 blocker
Cc1ccc2nc(Nc3ccc4[nH]c(=O)[nH]c4c3)c(-n3nc(C)cc3C)nc2c1 | 5 | 12 | 7 | 6 | 59* | -1
O=C(Cn1cnnn1)Nc1ccccc1Cc1ccccc1 | -8 | 4 | 5 | 3 | -7 | 0
CC(C)NC(=O)NC(=O)COc1ncnc2sccc12 | -4 | nt | 0 | 3 | 10 | nt
CCOCC(=O)Nc1nc2ccc(OC)cc2s1 | 51* | -1 | -1 | -5 | 33 | 4
Cc1cc2oc(=O)cc(COC(=O)c3cccc(N(C)C)c3)c2cc1C | 5 | 7 | 10 | -9 | 6 | 2
COc1ccc(C2CC(c3ccc(Cl)c(Cl)c3)Nc3nc(N)nn32)cc1 (stereo not drawn) | 8 | 3 | 8 | -4 | -16 | 4
COC(=O)c1cccc(NC(=O)c2cc3sccc3n2C)c1 | 67* | -5 | 6 | 8 | 45 | 7
COc1cc(C2=NOC(C(=O)Nc3ccc(C(C)=O)cc3)C2)cc(OC)c1OC (stereo not drawn) | 39 | 2 | 3 | 3 | 32 | 0
O=C(Nc1ccc2c(c1)CCC2)C1CCCN(c2ncccn2)C1 (stereo not drawn) | 69* | 4 | 8 | -1 | 31 | -9
Cc1ccnc(NC(=O)CCC(=O)N(CC(=O)NC2CCCCC2)Cc2ccc3c(c2)OCO3)c1 | 9 | 0 | -4 | -15 | -26 | 2
COC(=O)Cc1cc(=O)[nH]c(Nc2nc3ccccc3o2)n1 | 1 | 4 | 5 | 2 | 11 | -8
c1coc(-c2nc3c4c5c(sc4ncn3n2)CCCC5)c1 | 14 | 6 | 4 | -5 | 1 | 1
COC(=O)c1ccc(Oc2cc(C)nc(SC)n2)cc1 | 71* | 9 | 8 | 3 | 58* | -4
COc1cc(C(=O)Nc2ccc3c(c2)OCCO3)ccc1OC(C)C | 54* | 3 | 2 | -1 | 45 | -2
Cc1ccnc(NC(=O)c2c(O)c3ccccc3n(C)c2=O)c1 | 76* | -3 | -3 | -8 | 74* | 1
CC#CCCCC(=O)Nc1cccc(C(=O)O)c1 | 9 | -1 | -5 | -1 | 56* | -4
Cc1cc(C(=O)CSc2nnnn2-c2ccccc2)c(C)n1CC1CCCO1 (stereo not drawn) | 68* | 4 | 13 | 4 | 45 | 2
CN(c1ccc(C(=O)Nc2nccs2)cc1)S(=O)(=O)c1ccccc1 | 15 | 4 | 10 | 0 | 40 | 28*
COc1ccc2c(Cl)c(C(=O)NC3CCS(=O)(=O)C3)sc2c1 (stereo not drawn) | 50* | nt | 5 | 4 | 35 | nt
O=C(Nc1cccc(Br)c1)c1cc2ccccc2o1 | 46 | 3 | 7 | 4 | 71* | -1
O=C(Nc1ccc2nn(-c3ccccc3)nc2c1)c1cccnc1 | 61* | 0 | -1 | -19 | 46 | 0
c1ccc(-c2n[nH]c3ccccc23)cc1 | 4 | -6 | 9 | -4 | 1 | 84*
CC1=CC(=C2C(=O)c3ccccc3C2=O)C=C(C)O1 | 42 | 2 | 4 | -8 | 57* | 10
Cc1ccc(C2C(C(=O)c3cc4ccccc4o3)=C(O)C(=O)N2CCCN(C)C)cc1 (stereo not drawn) | 20 | 9 | 6 | -2 | 13 | 2
CC1CN(c2nc3c(c(=O)n(Cc4ccc(Cl)cc4)c(=O)n3C)n2C)CC(C)O1 (stereo not drawn) | 2 | 4 | 8 | -1 | 16 | -5
O=C(Nc1cnc2ccccc2c1)N1CCOCC1 | 33 | -4 | -1 | -4 | 26 | 7
